Here are results for one compound from ChEMBL document CHEMBL4715822, “Structure-based lead optimization to improve antiviral potency and ADMET properties of phenyl-1H-pyrrole-carboxamide entry inhibitors targeted to HIV-1 gp120” (Eur J Med Chem, 2018).

The test system of data set [1] is Human immunodeficiency virus 1. Nature of the data set: Antiviral activity against pseudovirus HIV-1 HXB-2 harboring Env M426L mutant infected in human U87.CD4.CXCR4 cells assessed as reduction in viral infection pretreated for 30 mins before viral infection and measured after 3 days by luciferase based assay. Format: functional, cell-based, M:B_HXB2R. In short, it runs like this:
(§1)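 Pseudoviruses made in HEK293T by co-transfecting an Env-deleted backbone (pSG3Δenv or pNL4-3.Luc.R-.E-) with an HXB-2 Env plasmid carrying single or double substitutions; Env sequences confirmed by sequencing. Virus pretreated 30 min with graded compound, added to U87-CD4-CXCR4 cells (1 × 10⁴/well, plated overnight), incubated 3 days. Cells lysed, luciferase measured, IC50 calculated.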

The nature of data set [2]: Apparent permeability across basolateral to apical side in human Caco2 cells incubated for 2 hrs by LC-MS/MS analysis. Format: ADME, cell-based, Caco-2. To be noted: caco-2, 2 h. In short, it runs like this: (§2)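 Caco-2 monolayers grown three weeks to differentiate; compound in transport buffer pH 7.4 (glucose, 10 mM HEPES, HBSS) added apical (A-B) or basal (B-A) side, with or without 100 μM verapamil; 2 h incubation, both sides sampled. Lucifer yellow 100 μM on A side checks integrity (≤2% transport). Papp = (dQ/dt)/(C0 × A); efflux ratio = Papp(B→A)/Papp(A→B).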

In data set [3] the test system is Human immunodeficiency virus 1. Nature of the data set: Antiviral activity against clinical isolate HIV-1 92US073 infected in human PBMC cells assessed as reduction in viral transmission to TZM-bl cells pretreated for 1 hr before viral transmission and further incubated for 48 hrs by luciferase based assay. To be noted: Human immunodeficiency virus 1, 92US073, PBMC. Format: functional, cell-based. Summed up: (§3)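 PBMC from healthy HIV-negative donors infected with replication-competent virus in the presence of 30 μg/ml DEAE-dextran. On day 4 post-infection, cells washed free of virus and counted. 2 × 10⁴ infected PBMC/well pretreated with escalating compound for 1 h at 37 °C, then co-cultured 48 h with TZM-bl targets (10⁴/well, plated 24 h before). TZM-bl lysed, luciferase read, IC50 calculated.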

The test system of data set [4] is Human immunodeficiency virus 1. Kind of data set: Antiviral activity against pseudovirus HIV-1 HXB-2 harboring Env S375Y mutant infected in human U87.CD4.CXCR4 cells assessed as reduction in viral infection pretreated for 30 mins before viral infection and measured after 3 days by luciferase based assay. Format: functional, cell-based, M:B_HXB2R. Summed up: as §1

Data set [5] deals with Human immunodeficiency virus 1. Kind of data set: Antiviral activity against Laboratory adapted HIV-1 89.6 infected in human PBMC cells assessed as reduction in viral transmission to TZM-bl cells pretreated for 1 hr before viral transmission and further incubated for 48 hrs by luciferase based assay. Format: functional, cell-based. To be noted: Human immunodeficiency virus 1, 89.6, PBMC.

Data set [6] concerns Human immunodeficiency virus 1. Kind of data set: Antiviral activity against pseudovirus HIV-1 HXB-2 harboring Env M475I mutant infected in human U87.CD4.CXCR4 cells assessed as reduction in viral infection pretreated for 30 mins before viral infection and measured after 3 days by luciferase based assay. Format: functional, cell-based, M:B_HXB2R. In short, it runs like this:
as §1

Data set [7] concerns Human immunodeficiency virus 1. Kind of data set: Antiviral activity against pseudovirus HIV-1 HXB-2 harboring Env I424F mutant infected in human U87.CD4.CXCR4 cells assessed as reduction in viral infection pretreated for 30 mins before viral infection and measured after 3 days by luciferase based assay. Format: functional, cell-based, M:B_HXB2R. In short, it runs like this:
as §1

Data set [8] concerns Human immunodeficiency virus 1. Nature of the data set: Antiviral activity against HIV-1 ADA infected in human MOLT-4 cells assessed as reduction in viral transmission to TZM-bl cells incubated for 48 hrs by luciferase based assay. Format: functional, organism-based. To be noted: Human immunodeficiency virus 1, ADA, MOLT-4, 48 h.
The subject of data set [9] is Human immunodeficiency virus 1. Kind of data set: Antiviral activity against pseudovirus HIV-1 HXB-2 harboring Env L116P mutant infected in human U87.CD4.CXCR4 cells assessed as reduction in viral infection pretreated for 30 mins before viral infection and measured after 3 days by luciferase based assay. Format: functional, cell-based, M:B_HXB2R. Summed up: as §1

In data set [10] the test system is Human immunodeficiency virus 1. Nature of the data set: Antiviral activity against clinical isolate HIV-1 92US657 infected in human PBMC cells assessed as reduction in viral transmission to TZM-bl cells pretreated for 1 hr before viral transmission and further incubated for 48 hrs by luciferase based assay. To be noted: Human immunodeficiency virus 1, 92US657, PBMC. Format: functional, cell-based. Summed up: as §3

Data set [11] has as its system Human immunodeficiency virus 1. Kind of data set: Antiviral activity against pseudovirus HIV-1 HXB-2 harboring Env A204D mutant infected in human U87.CD4.CXCR4 cells assessed as reduction in viral infection pretreated for 30 mins before viral infection and measured after 3 days by luciferase based assay. Format: functional, cell-based, M:B_HXB2R. In short, it runs like this: as §1

Data set [12] relates to Human immunodeficiency virus 1. Kind of data set: Antiviral activity against Laboratory adapted HIV-1 LA1 infected in human PBMC cells assessed as reduction in viral transmission to TZM-bl cells pretreated for 1 hr before viral transmission and further incubated for 48 hrs by luciferase based assay. Format: functional, organism-based. To be noted: Human immunodeficiency virus 1, LA1, PBMC. Summed up: as §3

The subject of data set [13] is Human immunodeficiency virus 1. Kind of data set: Antiviral activity against clinical isolate HIV-1 93RW034 infected in human PBMC cells assessed as reduction in viral transmission to TZM-bl cells pretreated for 1 hr before viral transmission and further incubated for 48 hrs by luciferase based assay. Format: functional, organism-based. To be noted: Human immunodeficiency virus 1, 93RW034, PBMC.

For data set [14], the system named is Human immunodeficiency virus 1. Kind of data set: Antiviral activity against clinical isolate HIV-1 BCF01 infected in human PBMC cells assessed as reduction in viral transmission to TZM-bl cells pretreated for 1 hr before viral transmission and further incubated for 48 hrs by luciferase based assay. Format: functional, cell-based. To be noted: Human immunodeficiency virus 1, BCF01, PBMC. Summed up: as §3

Data set [15] deals with Human immunodeficiency virus 1. Kind of data set: Antiviral activity against pseudovirus HIV-1 HXB-2 harboring Env F468L mutant infected in human U87.CD4.CXCR4 cells assessed as reduction in viral infection pretreated for 30 mins before viral infection and measured after 3 days by luciferase based assay. Format: functional, cell-based, M:B_HXB2R. Summed up:
as §1

Data set [16] concerns Human immunodeficiency virus 1. Kind of data set: Antiviral activity against pseudovirus HIV-1 HXB-2 harboring Env M434I/I595F double mutant infected in human U87.CD4.CXCR4 cells assessed as reduction in viral infection pretreated for 30 mins before viral infection and measured after 3 days by luciferase based assay. Format: functional, cell-based, M:B_HXB2R. In short, it runs like this:
as §1

For data set [17], the system named is Human immunodeficiency virus 1. Nature of the data set: Antiviral activity against clinical isolate HIV-1 Ru132 infected in human PBMC cells assessed as reduction in viral transmission to TZM-bl cells pretreated for 1 hr before viral transmission and further incubated for 48 hrs by luciferase based assay. Format: functional, cell-based. To be noted: Human immunodeficiency virus 1, Ru132, PBMC. In short, it runs like this: as §3

The subject of data set [18] is Human immunodeficiency virus 1. Nature of the data set: Antiviral activity against Laboratory adapted HIV-1 BaL infected in human PBMC cells assessed as reduction in viral transmission to TZM-bl cells pretreated for 1 hr before viral transmission and further incubated for 48 hrs by luciferase based assay. Format: functional, cell-based. To be noted: Human immunodeficiency virus 1, BaL. Summed up:
as §3

For data set [19], the system named is Human immunodeficiency virus 1. Nature of the data set: Antiviral activity against pseudovirus HIV-1 HXB-2 harboring Env S375H mutant infected in human U87.CD4.CXCR4 cells assessed as reduction in viral infection pretreated for 30 mins before viral infection and measured after 3 days by luciferase based assay. Format: functional, cell-based, M:B_HXB2R. In short, it runs like this:
as §1

The test system of data set [20] is Human immunodeficiency virus 1. Kind of data set: Antiviral activity against pseudovirus HIV-1 HXB-2 harboring Env S375W mutant infected in human U87.CD4.CXCR4 cells assessed as reduction in viral infection pretreated for 30 mins before viral infection and measured after 3 days by luciferase based assay. Format: functional, cell-based, M:B_HXB2R. Summed up: as §1

The nature of data set [21]: Apparent permeability across apical to basolateral side in human Caco2 cells incubated for 2 hrs by LC-MS/MS analysis. Format: ADME, cell-based, Caco-2. To be noted: caco-2, 2 h. Summed up:
as §2

Data set [22] deals with Human immunodeficiency virus 1. Nature of the data set: Antiviral activity against clinical isolate HIV-1 RU570 infected in human PBMC cells assessed as reduction in viral transmission to TZM-bl cells pretreated for 1 hr before viral transmission and further incubated for 48 hrs by luciferase based assay. Format: functional, cell-based. To be noted: Human immunodeficiency virus 1, RU570, PBMC.

The test system of data set [23] is Human immunodeficiency virus 1. Nature of the data set: Antiviral activity against clinical isolate HIV-1 93RW018 infected in human PBMC cells assessed as reduction in viral transmission to TZM-bl cells pretreated for 1 hr before viral transmission and further incubated for 48 hrs by luciferase based assay. Format: functional, organism-based. To be noted: Human immunodeficiency virus 1, 93RW018, PBMC.

For the compound `COc1cnc(-n2cnc(C)n2)c2[nH]cc(C(=O)C(=O)N3CCN(C(=O)c4ccccc4)CC3)c12`, the IC50 is 230 nM in data set [1]; 100 nM in data set [3]; > 1000 nM in data set [4]; 100 nM in [5]; 50 nM in [6]; > 1000 nM in data set [7]. Besides, the IC50 was 400 nM in [8]; > 1000 nM in [9]; 100 nM in data set [10]; > 1000 nM in data set [11]; 100 nM in data set [12]; 100 nM in data set [13]. Besides, the IC50 is > 6000 nM in data set [14]; 8 nM in [15]; 8 nM in data set [16]; 100 nM in [17]; 100 nM in [18]; > 1000 nM in data set [19]. Moreover, the results for the IC50 in [20], in data set [22] and in data set [23] were > 1000 nM, 100 nM and 100 nM, respectively. The results for the Papp in data set [2] and in [21] were 32 10^-6 cm/s and 9.27 10^-6 cm/s, respectively.
